UBC9 SUMO inh: inhibitors of in vitro SUMOylation cascade, primary screen, biochemical, HTRF, uHTS; HTRF SUMOylation assay, SAE1/SAE2 + UBC9; SUMO-conjugating enzyme UBC9 (Homo sapiens), P63279; inhibition, % at 35 µM; AID 2006, 2009; 290,000 compounds, 0.36% hits; in the data active = inhibition above about 50%, passing the limit was not always enough
Target sequence (P63279 whole entry, looked up): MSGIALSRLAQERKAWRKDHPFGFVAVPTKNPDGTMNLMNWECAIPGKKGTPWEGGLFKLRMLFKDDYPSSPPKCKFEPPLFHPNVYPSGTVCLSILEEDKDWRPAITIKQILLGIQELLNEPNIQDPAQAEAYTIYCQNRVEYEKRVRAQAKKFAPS
A3G deaminase: APOBEC3G DNA deaminase inhibitors, primary screen, biochemical, fluorescence, single-stranded DNA substrate, uHTS; inhibition, % at 20 µM; 330,000 compounds, 0.28% hits; recombinant A3G, ssDNA deamination FAM/TAMRA fluorescence; AID 493012, 2011;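 active = inhibition of at least 40% at 20 µM, with no more than 30% in the related APOBEC3A deaminase screen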;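 also: plate controls were DMSO wells with A3G for no effect and wells lacking A3G enzyme for full effect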
PfM18AAP inh-1: PfM18AAP inhibitors, malaria aminopeptidase, primary screen, biochemical, QFRET, recombinant enzyme. inhibition, % at 7.35 µM. H-Glu-NHMec fluorogenic cleavage. 290,000 compounds, 1.2% hits. AID 1822, 2009. M18 aspartyl aminopeptidase (Plasmodium falciparum 3D7);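 active = inhibition above the campaign mean inhibition over all tested compounds plus 3 SD, cut at about 28% in these data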;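 also: 0% = plate median of test compound wells and 100% = 2 mM ZnCl2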
PfG6PD inh: PfG6PD enzyme inhibitors, primary screen, biochemical, fluorescence intensity, uHTS; glucose-6-phosphate dehydrogenase-6-phosphogluconolactonase (Plasmodium falciparum 3D7); PfGluPho enzyme, NADPH resazurin-diaphorase fluorescence; 350,000 compounds, 0.78% hits; AID 504690, 2011; inhibition, % at 20 µM;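 active = inhibition reaching at least a set limit at 20 µM in the primary screen, cut at about 59% in these data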;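 also: 0% = DMSO wells with substrate and 100% = DMSO wells lacking glucose-6-phosphate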
APOBEC3A inh: APOBEC3A ssDNA deaminase inhibitors, primary screen, selectivity assay for APOBEC3G inhibitor project, biochemical, FAM/TAMRA oligo cleavage fluorescence; DNA dC->dU-editing enzyme APOBEC-3A (Homo sapiens), P31941; recombinant A3A, FAM/TAMRA ssDNA deamination fluorescence; inhibition, % at 20 µM; 330,000 compounds, 0.41% hits; AID 493011, 2011;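 active = at least 40% inhibition at 20 µM here, with at most 30% in a related deaminase screen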;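 also: plate controls were A3A with DMSO for no effect and wells lacking A3A enzyme for full effect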
Target sequence (P31941 whole entry, looked up): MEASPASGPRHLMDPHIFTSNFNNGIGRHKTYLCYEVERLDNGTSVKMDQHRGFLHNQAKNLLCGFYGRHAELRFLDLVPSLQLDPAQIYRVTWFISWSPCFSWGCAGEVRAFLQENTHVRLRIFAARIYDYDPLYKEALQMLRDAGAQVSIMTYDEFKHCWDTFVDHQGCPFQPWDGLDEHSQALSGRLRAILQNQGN
HKDC1 inh: HKDC1 hexokinase inhibitors, primary screen, biochemical, fluorescence, uHTS; AID 493160, 2011; inhibition, % at 20 µM; recombinant HKDC1, G6PDH/diaphorase resazurin coupled fluorescence; Q2TB90; 340,000 compounds, 0.16% hits;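 active = inhibition above about 35% when tested at 20 µM, limit read from the data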;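 also: plate controls were DMSO wells with enzyme for no effect and DMSO wells lacking enzyme for full effect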
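Material: recombinant HKDC1 hexokinase; Amount: HKDC1 at 5 µg/mL; Medium: Tris pH 8.0 buffer with MgCl2, Tween-20, BSA, BME; Schedule: 90 min reaction incubation at room temperature, dark; Technique: coupled resazurin fluorescence, excitation 525 nm, emission 613 nm.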
PfM18AAP inh-2: PfM18AAP inhibitors, malaria aminopeptidase, confirmation, biochemical, QFRET, recombinant enzyme, triplicate; shares compounds with PfM18AAP inh-1; AID 2170, 2009; 2,400 compounds, 28% hits; H-Glu-NHMec fluorogenic cleavage; inhibition, % at 7.35 µM;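 active = mean inhibition over replicate wells above the hit cutoff set for the earlier primary screen, cut at about 29% in these data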;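 also: 0% = median of test compound wells and 100% = 2 mM ZnCl2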
CTSL1 confirm: cathepsin L1 inhibitors, retest, confirmation, counter-screen for PFM18AAP inhibitor project, biochemical, QFRET, triplicate; shares compounds with PfM18AAP inh-1; purified cathepsin L1, Z-Leu-Arg-MCA fluorescence; inhibition, % at 5.96 µM; 2,400 tested, under 10 active;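 active = average inhibition across replicates above the hit cutoff set in the earlier primary screen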;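 also: 0% = median of test compound wells and 100% = Z-Phe-Ala-diazomethylketone 1 µM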
Starred values were filed as active, the others as inactive; . = no result given. A selection: hits, their analogues and other compounds. The true share with any hit is near 2.4%.

SMILES	UBC9 SUMO inh	A3G deaminase	PfM18AAP inh-1	PfG6PD inh	APOBEC3A inh	HKDC1 inh	PfM18AAP inh-2	CTSL1 confirm
COc1ccc(-c2cc(N)n(S(=O)(=O)Cc3ccccc3)n2)c(OC)c1	0.8	-4.8	-0.6	34.8	-0.8	-1.9	.	.
COc1cccc(-n2c(CCn3nc(C)c([N+](=O)[O-])c3C)n[nH]c2=S)c1	-3.5	26.2	31.8*	53.5	-1.4	-6.0	1.6	-0.3
Oc1ccc(C=Nc2cccc3ncccc23)c(O)c1	92.5	-1.4	17.6	16.2	1.5	18.3	.	.
OCC(O)/C=N/Nc1nc2ccccc2s1 (stereo not given)	8.0	-3.9	33.0*	6.0	0.1	-8.2	2.8	-1.6
O=C(NNc1cccc([N+](=O)[O-])c1)/C(=C\c1cccnc1)NC(=O)c1ccccc1	9.1	-3.3	46.2*	13.7	-5.4	0.1	10.3	1.4
CC(=O)Nc1cc2c(cc1[N+](=O)[O-])-c1ccccc1C2=NO	.	.	.	0.7	.	1.1	.	.
Cc1ccc(Cl)cc1NC(=O)Nn1cnnc1	3.3	-10.8	76.3*	-1.1	-2.9	0.6	60.9*	-5.3
N#CCC(=O)NN=C1CCCCCCCCCCC1	-11.0	-1.8	53.7*	-11.3	0.0	-11.9	-21.8	2.0
COc1cc(C(=S)N2CCN(c3ccccc3Cl)CC2)cc(O)c1O	-20.5	-0.9	54.3*	26.1	-3.3	-0.2	45.1*	-1.1
CC1C/C(=N/N=C2/NC(=O)CS2)CC(C)(C)C1 (stereo not given)	20.4	-3.0	7.5	-15.7	1.5	-1.7	.	.
COC(=O)C(N)Cc1ccc(O)c(O)c1 (stereo not given)	9.2	-0.5	83.8*	22.8	-1.9	-9.5	53.2*	-1.0
COc1cc(/C=N/Nc2ccc([N+](=O)[O-])cn2)cc(OC)c1O	-8.7	8.2	37.6*	42.4	24.8	-3.1	-9.8	0.3
CCCC(=O)N(c1ccc2oc(=O)sc2c1)S(=O)(=O)c1ccccc1	-43.3	-3.5	32.8*	-0.8	-2.4	-25.5	-18.5	-1.2
CN1c2ccccc2C(C)(C)C12C=Nc1c(ccc3ccccc13)O2 (stereo not given)	41.6	17.6	11.0	43.5	-6.4	22.5	.	.
Cc1cc(=O)[nH]c(SCC(=O)Nc2nc(-c3ccccc3)cs2)n1	19.0	-1.2	3.0	-23.3	-0.9	1.6	.	.
Cc1cc(C)n(-c2nc3ccccc3nc2N2CCN(C(=O)c3ccc(F)cc3)CC2)n1	0.6	-0.6	3.7	-0.8	4.8	-9.4	.	.
O=C(N/N=C/c1cccnc1)c1cc(O)c(O)c(O)c1	-13.8	1.2	40.1*	51.0	-1.4	-4.2	5.9	-3.1
CC(C)c1nc2oc3c(NCC4CCCO4)ncnc3c2c2c1CCC2 (stereo not given)	23.5	2.9	-18.0	29.9	3.3	34.7	.	.
COc1ccc(C(=O)Nn2cnnc2)cc1OC	-1.9	-8.4	43.1*	-11.5	-4.9	-4.9	25.5	-1.3
CN(C(=O)CSc1nnc(Cc2ccccc2F)n1N)C1CCS(=O)(=O)C1 (stereo not given)	14.3	-5.8	1.2	12.5	-1.1	2.6	.	.
Cc1ccc(/C=N/Nc2cn[nH]c(=O)n2)o1	-13.5	-7.9	48.3*	9.7	-3.3	-3.4	5.2	3.5
